Assays:
Mus musculus [1] = assay: Inhibition of 11beta-HSD1 in mouse liver at 3 mg/kg, po after 24 hrs; assay type: functional
In short: (§1)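 Pharmacodynamic study in mice: single oral 3 mg/kg dose, with liver and fat 11β-HSD1 activity followed over 24 h post-dosing.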

Liver microsomes = assay: Metabolic stability in human liver microsomes; assay type: ADME, Microsome
Mus musculus [2] = assay: Antidiabetic activity in diet induced obese C57Bl/6J mouse assessed as plasma cholesterol level at 1 mg/kg, po qd administered for 4 weeks (reference value: 154.3 +/- 8.6 mg/dL); assay type: functional
Mus musculus [3] = assay: Toxicity in C57Bl/6J mouse assessed as change in body weight at 1 to 10 mg/kg, po; assay type: organism-based; set-up: dose 1-10 mg/kg, route oral; conditions: in vivo
In short: (§2)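 C57Bl/6J mice, 20 weeks old, kept on a high-fat/high-fructose diet (diet-induced obese), were dosed orally once daily for 4 weeks at 1, 3 or 10 mg/kg/day in methylcellulose-Tween 80 vehicle. Lean and obese vehicle-treated controls were included, with n = 9–10 per group. Food intake and body weight were followed. Plasma drug levels were taken at study end, about 22 h after the last dose.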

Mus musculus [4] = assay: Inhibition of 11beta-HSD1 in mouse adipose tissue at 3 mg/kg, po after 24 hrs; assay type: functional; in short: as §1
Mus musculus [5] = assay: Hepatotoxicity in C57Bl/6J mouse assessed as alteration of liver function biomarkers at 1 to 10 mg/kg, po after 4 weeks; assay type: toxicity, organism-based; set-up: dose 1-10 mg/kg, route oral; conditions: in vivo, 672 h
[6] = Permeability across human Caco2 cells; assay type: ADME, cell-based; conditions: Caco-2, read-out: permeability
In short: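 Permeability was measured with the compound alone and in the presence of the P-gp inhibitor elacridar, and expressed in 10^-7 cm/s.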

[7] = Volume of distribution at steady state in rat at 3 mg/kg, iv and 10 mg/kg, po; assay type: ADME, organism-based; conditions: in vivo, read-out: Vdss
Mus musculus [8] = assay: Antidiabetic activity in diet induced obese C57Bl/6J mouse assessed as plasma insulin level at 1 mg/kg, po qd administered for 4 weeks (reference value: 3.6 +/- 0.2 ng/mL); assay type: functional
[9] = target: 11-beta-hydroxysteroid dehydrogenase 1 (Mus musculus, UniProt P50172); assay: Inhibition of mouse recombinant 11beta-HSD1 by scintillation proximity assay
Chain of 11-beta-hydroxysteroid dehydrogenase 1 (Mus musculus, UniProt P50172) (P50172 whole entry): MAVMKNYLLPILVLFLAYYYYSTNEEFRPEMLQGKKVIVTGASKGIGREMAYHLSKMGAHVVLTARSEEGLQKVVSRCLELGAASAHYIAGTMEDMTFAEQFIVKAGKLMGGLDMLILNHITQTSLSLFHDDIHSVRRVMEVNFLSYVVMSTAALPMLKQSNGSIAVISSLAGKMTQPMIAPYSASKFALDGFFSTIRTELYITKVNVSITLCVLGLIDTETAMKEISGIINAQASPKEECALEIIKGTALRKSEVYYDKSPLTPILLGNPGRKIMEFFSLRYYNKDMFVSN

Xenopus laevis = species on record: Xenopus laevis; assay: Toxicity in Xenopus laevis by teratogenicity assay; assay type: organism-based; conditions: in vivo
Mus musculus [10] = assay: Antidiabetic activity in diet induced obese C57Bl/6J mouse assessed as liver triglyceride level at 1 mg/kg, po qd administered for 4 weeks (reference value: 210.5 +/- 15.4 mg/g); assay type: functional
[11] = target: 11-beta-hydroxysteroid dehydrogenase 1 (Rattus norvegicus, UniProt P16232); assay: Inhibition of rat 11beta-HSD1
Chain of 11-beta-hydroxysteroid dehydrogenase 1 (Rattus norvegicus, UniProt P16232) (P16232 whole entry): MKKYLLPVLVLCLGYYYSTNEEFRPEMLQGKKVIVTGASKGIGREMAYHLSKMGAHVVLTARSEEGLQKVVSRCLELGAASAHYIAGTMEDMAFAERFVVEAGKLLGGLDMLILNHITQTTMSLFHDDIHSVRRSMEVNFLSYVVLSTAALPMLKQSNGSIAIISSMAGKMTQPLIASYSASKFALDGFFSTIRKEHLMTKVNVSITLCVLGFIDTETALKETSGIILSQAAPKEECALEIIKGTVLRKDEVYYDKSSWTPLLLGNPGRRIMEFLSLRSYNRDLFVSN

in vivo = conditions: rat, liver, po, 10 mg/kg
[12] = Cmax in rat plasma at 10 mg/kg, po; assay type: ADME, organism-based; set-up: dose 10 mg/kg, route oral
Mus musculus [13] = assay: Antidiabetic activity in diet induced obese C57Bl/6J mouse assessed as plasma glucose level at 10 mg/kg, po qd administered for 4 weeks (reference value: 297 +/- 15 mg/dL); assay type: functional
Mus musculus [14] = assay: Toxicity in C57Bl/6J mouse assessed as effect on food intake at 1 to 10 mg/kg, po; assay type: organism-based; set-up: dose 1-10 mg/kg, route oral; conditions: in vivo; in short: as §2
[15] = Oral bioavailability in rat at 10 mg/kg; assay type: ADME, organism-based; conditions: in vivo
[16] = Plasma clearance in rat at 3 mg/kg, iv and 10 mg/kg, po; assay type: ADME, organism-based
Mus musculus [17] = assay: Antidiabetic activity in diet induced obese C57Bl/6J mouse assessed as plasma insulin level at 3 mg/kg, po qd administered for 4 weeks (reference value: 3.6 +/- 0.2 ng/mL); assay type: functional
Mus musculus [18] = assay: Antidiabetic activity in diet induced obese C57Bl/6J mouse assessed as liver triglyceride level at 3 mg/kg, po qd administered for 4 weeks (reference value: 210.5 +/- 15.4 mg/g); assay type: functional
[19] = AUC (0 to infinity) in rat plasma at 10 mg/kg, po; assay type: ADME, organism-based; set-up: time infinity, dose 10 mg/kg, route oral
Mus musculus [20] = assay: Antidiabetic activity in diet induced obese C57Bl/6J mouse assessed as plasma insulin level at 10 mg/kg, po qd administered for 4 weeks (reference value: 3.6 +/- 0.2 ng/mL); assay type: functional

CC(C)(C)N1CCN(c2ccc(N3CCN(C(=O)N[C@H]4C5CC6CC4C[C@](C(N)=O)(C6)C5)c4ccccc43)nc2)CC1
inhibition in vivo at 3 mg/kg (Mus musculus [1]): 60%
Stability (Liver microsomes): 2%
Activity (Mus musculus [2]): 127.7 mg/dL
Activity (Mus musculus [3]): Non-toxic
inhibition in vivo at 3 mg/kg (Mus musculus [4]): 40%
Activity (Mus musculus [5]): Non-toxic
Papp [6]: 0.3 ×10⁻⁶ cm/s
Vd [7]: 14 L/kg
Activity (Mus musculus [8]): 2.8 ng/mL
IC50 [9]: 6 nM
Activity (Xenopus laevis): Non-toxic
Activity (Mus musculus [10]): 167.4 mg/g
IC50 [11]: 7 nM
Kp (in vivo): 224
Cmax [12]: 556 ng/mL
Activity (Mus musculus [13]): 224.6 mg/dL
Activity (Mus musculus [14]): Non-toxic
bioavailability [15]: 25%
clearance [16]: 86.7 mL/min/kg
Activity (Mus musculus [17]): 2.3 ng/mL
Activity (Mus musculus [18]): 142.8 mg/g
AUC(0-inf) [19]: 580 ng·h/mL
Activity (Mus musculus [20]): 1.9 ng/mL
